Bioassay records deposited in PubChem BioAssay by several laboratories.
An excerpt weighted towards active compounds, which were near 1.5% of everything screened.
TbHK1 inh = Trypanosoma brucei hexokinase 1 inhibitors, primary screen, biochemical, G6PDH-coupled NADH absorbance, MLSCN library; hexokinase 1 [Trypanosoma brucei]; AID 1430, 2008; inhibition, % at 10 µM; recombinant TbHK1, G6PDH-coupled NADH A340; hit rate 0.11% among 220,000;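 active means inhibition of 50% or more in the single-dose primary screen; inactive means inhibition below 50%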
S1P4 agonist = S1P4 receptor agonists, primary screen, cell-based | Sphingosine 1-phosphate receptor 4 (Homo sapiens), O95977 | activation, % at 4.98 µM | AID 1509, 2009 | hit rate 0.35% among 220,000 | S1P4-expressing cell line, agonist reporter assay; in the data active means activation above about 11%;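 further: 0% = DMSO vehicle and 100% = reference agonist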
S1P4 antag = S1P4 receptor antagonists, primary screen, cell-based; S1P4-expressing cells, antagonist mode, reporter read-out; inhibition, % at 4.98 µM; hit rate 0.26% among 220,000; AID 1510, 2009; in the data active means inhibition above about 29%;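 further: 0% = wells stimulated with agonist and 100% = vehicle wells without agonist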
Dynein transport = inhibitors of GR-EGFP nuclear translocation, primary screen, dynein cargo transport inhibitor project, imaging, high-content, 3617.4 mouse cells. test concentration mostly 20 µM; stimulated with dexamethasone, 1 µM; hits give low values. hit rate 0.47% among 220,000. AID 1381, 2008. z-score, hits read low;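 active means plate z-score of nuclear minus cytoplasmic receptor signal below a set negative limit, without overly bright fluorescence or cell loss, cut at about -3.5 in these data, passing the limit was not always enough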;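 further: z-score of nuclear minus cytoplasmic ring GR-EGFP intensity difference per well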
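medium = tetracycline-free induction medium containing charcoal-stripped FBS | also added = 1.0 µM final dexamethasone stimulus | schedule = 48 h induction, 1 h compound, 30 min dex at 37 °C | technique = fixed, Hoechst-stained cells imaged at 10x for EGFP | measure = GR-EGFP nuclear translocation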
TNF necrop inh = inhibitors of TNF-alpha triggered necroptosis, primary screen, cell-based, Jurkat FADD-/-, single concentration; Jurkat FADD-/- TNF necroptosis rescue, ATP luminescence, 24 h; 0 = TNF only, 100 = no-TNF cells; activation (protection from cell death), % at 10 µM; hit rate 0.068% among 220,000;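 active means activation, meaning protection from cell death, of at least 50% relative to plate controls; inactive means activation below 50%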;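 further: necroptosis triggered by 40 ng/mL TNF-alpha added together with compound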
zVAD death inh = inhibitors of zVAD-triggered necroptosis, primary screen, L929 cells; L929 zVAD necroptosis rescue, ATP luminescence, 24 h; with zVAD 60 µM; viability rescue, % at 10 µM; hit rate 0.38% among 220,000; AID 1377, 2008;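 active means activation, scaled between plate controls, above about 75%, limit read from the data; inactive means activation under that limit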;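 further: 0% = zVAD with DMSO and 100% = DMSO alone without zVAD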
Dynein inh conf = dynein cargo transport inhibitors, GR-EGFP translocation, confirmation, imaging, high-content imaging, GR-EGFP cells; 3617.4 GR-EGFP nuclear translocation imaging, dexamethasone-induced; hit rate 69% among 1,000; calls only at 20 µM; shares compounds with Dynein transport;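 active means inhibition of receptor movement into the nucleus at or above a set limit in both runs, with normal cell brightness and cell count; inconclusive means limit reached in only one run, brightness and count normal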;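 further: dexamethasone at 1 µM final in well for 30 min; nuclear minus cytoplasmic GR-EGFP mean intensity difference in channel 2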
S1P4 antag conf = S1P4 receptor antagonists, human, confirmation, cell-based; shares compounds with S1P4 antag; S1P4-expressing cell line, antagonist mode, reporter read-out; inhibition, % at 4.98 µM; hit rate 71% among 520; AID 1524, 2009; in the data active means inhibition above about 30%
S1P1 antag = S1P1 receptor antagonists, human, counter-screen for S1P4 antagonist project, cell-based | shares compounds with S1P4 antag | hit rate 37% among 520 | cell-based S1P1 antagonist counterscreen, inhibition | AID 1564, 2009 | inhibition, % at 4.98 µM; in the data active means inhibition above about 40%;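 further: receptor stimulated with S1P near its EC80; 0% = agonist stimulated wells and 100% = vehicle only wells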
Target sequence (P21453 whole entry, looked up): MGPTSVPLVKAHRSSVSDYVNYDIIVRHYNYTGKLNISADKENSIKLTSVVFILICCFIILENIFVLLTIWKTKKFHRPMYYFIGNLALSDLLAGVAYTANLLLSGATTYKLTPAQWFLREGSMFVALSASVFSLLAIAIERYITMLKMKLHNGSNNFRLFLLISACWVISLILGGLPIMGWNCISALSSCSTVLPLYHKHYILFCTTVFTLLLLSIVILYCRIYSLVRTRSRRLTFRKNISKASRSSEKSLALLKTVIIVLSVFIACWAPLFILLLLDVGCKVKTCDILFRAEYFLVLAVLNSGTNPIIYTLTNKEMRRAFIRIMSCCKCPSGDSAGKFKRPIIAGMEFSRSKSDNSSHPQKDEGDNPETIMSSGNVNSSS
Active calls of the source: *; i = inactive; ? = inconclusive; nt = not tested or not shown; + = active, no number.

SMILES	TbHK1 inh	S1P4 agonist	S1P4 antag	Dynein transport	TNF necrop inh	zVAD death inh	Dynein inh conf	S1P4 antag conf	S1P1 antag
CC1CC(C)(C)Nc2ccc(N=O)cc21 (configuration not stated)	-3	-1	37*	-4*	-12	62	+	50*	16
CN(C)CCNC(=O)c1ccc(Cl)s1	-6	-8	4	0.28	0	0	nt	nt	nt
O=C(O)c1csc(-n2nc(-c3ccccc3)cc2C(F)(F)F)n1	-4	2	-17	-0.77	0	28	nt	nt	nt
COc1ccccc1-n1cnc2cc(NCc3ccccn3)ccc21	-3	0	-17	-0.012	-4	1	nt	nt	nt
OCCOCCNc1ncnc2c1cnn2-c1ccccc1	-6	-2	3	-0.19	0	1	nt	nt	nt
CCC1=C(OC(=O)N(CC)CC)N2C(=O)OC(=NCC(=O)OC)[C@]2(Cc2ccccc2)[C@H]2C1=CC[C@H]1C(=O)NC(=O)[C@H]12	-9	nt	nt	0.33	-1	1	nt	nt	nt
CC1=CC(=O)C(C(C)C)=C/C1=N/OS(=O)(=O)c1ccccc1	-6	0	38*	-4.2*	-33	36	i	79*	-19
Cc1ccc(-n2ncc(Br)c(Br)c2=O)cc1	3	2	103*	-5.9*	-16	-4	+	117*	37
CCC(=O)N1CCN(c2ccc(NC(=O)c3ccc([N+](=O)[O-])o3)cc2)CC1	-8	-3	78*	-4*	-8	50	+	85*	74*
C/C(CC(=O)NCc1ccco1)=N\NC(=O)Cc1ccccc1	-3	0	-8	-0.21	-3	0	nt	nt	nt
Cc1ccc(C(=O)Nc2ncc(C)s2)o1	-27	-1	-9	-0.51	1	60	nt	nt	nt
Cc1ccc(C(=O)OCn2ncc(Cl)c(Cl)c2=O)cc1	3	-4	111*	-3.8*	-25	36	+	115*	63*
O=C1/C(=C/c2ccc(N3CCOCC3)o2)SC(=Nc2ccccc2)N1CCc1c[nH]c2ccccc12	-13	0	46*	-7	-21	2	+	64*	46*
Cc1ccc(C)c(C(=O)Cn2ncc(Cl)c(Cl)c2=O)c1	9	0	67*	-4.7*	-14	54	?	116*	59*
NC(=O)c1cc(NC(=O)c2ccc(NS(=O)(=O)c3cccs3)cc2)cc(C(N)=O)c1	-14	1	6	-0.23	2	0	nt	nt	nt
O=C(/C=C/c1cc(Br)ccc1O)c1ccco1	-31	0	55*	-4.7*	-20	33	i	103*	56*
CCC(=O)Nc1ccc(C(=O)Cn2ncc(Cl)c(Cl)c2=O)cc1	2	-2	75*	-4.4*	-32	71	+	106*	48*
O=C(Nc1ccc(Cl)cc1)/C(=C/c1cccc(O)c1)c1nc2ccccc2s1	0	0	38*	-6*	-10	18	+	99*	62*
Cc1cc(C(=O)Cn2ncc(Cl)c(Cl)c2=O)c(C)n1CC(F)(F)F	-3	-1	90*	-5.1*	-15	46	+	105*	65*
C=CCn1c(Sc2ncc([N+](=O)[O-])s2)n[nH]c1=O	-27	4	69*	-5.7*	-30	-4	+	111*	51*
CC(C)N(C(=O)COC(=O)c1ccccc1C(=O)c1ccc(Cl)c([N+](=O)[O-])c1)C(C)C	-7	-1	31*	-3.6*	-9	20	i	60*	46*
O=c1c2ccccc2ncn1CCCCOc1ccc(Br)cc1	5	2	-1	-1	0	2	nt	nt	nt
Cc1cc(C)c2c3c(sc2n1)C1(CCSCC1)C(C#N)=C(N)O3	-4	-1	2	-0.18	-2	0	nt	nt	nt
O=C(CN1CCN(Cc2ccc(Cl)cc2)CC1)N/N=C/c1cccs1	-8	0	-2	-0.28	3	0	nt	nt	nt
O=C(O)/C(=N/NC(=O)c1ccc(Cl)cc1)c1ccccc1	-1	-2	-5	-0.95	4	0	nt	nt	nt
SMILES	TbHK1 inh	S1P4 agonist	S1P4 antag	Dynein transport	TNF necrop inh	zVAD death inh	Dynein inh conf	S1P4 antag conf	S1P1 antag
O=C(Nc1ccc(F)cc1)c1nn(-c2ccccc2)c(=O)cc1Cl	-7	-3	45*	-5.4*	-14	18	+	75*	71*
CC(=O)n1cc(N(C(=O)CCl)c2ccccc2)c2ccccc21	-7	0	42*	-4.5*	-28	60	+	100*	40
Cc1noc(/C=C/c2cccs2)c1S(=O)(=O)N1CCC(C(=O)NCCCN2CCC(C)CC2)CC1	-28	0	8	-1.1	0	0	nt	nt	nt
O=C(/C=C/c1ccc(Cl)cc1)NC1CC2CCC1C2 (configuration not stated)	0	-1	-7	-0.48	2	2	nt	nt	nt
Cc1nc2ccccn2c1C(=O)CSc1ccccc1	-28	1	-16	-0.49	-1	0	nt	nt	nt
O=C(NCc1ccccn1)C1CN(S(=O)(=O)c2ccccc2)CCN1S(=O)(=O)c1ccccc1 (configuration not stated)	7	-3	-11	2.1	0	0	nt	nt	nt
CN1CCN(c2ccc(NC(=O)c3cccs3)cc2)CC1	-13	1	15	-1.3	1	2	nt	nt	nt
CSc1sc(C(=O)NCC2CC2)cc1S(=O)(=O)C(C)C	-6	1	0	-1.1	1	0	nt	nt	nt
CCC(=O)OCCNc1cc(Sc2nc3ccccc3[nH]2)c2nonc2c1[N+](=O)[O-]	-11	1	36*	-4.9*	-15	14	i	110*	7
O=C(NCc1cccnc1)/C(=C/c1ccc(-c2ccc(Cl)cc2)o1)S(=O)(=O)c1ccccc1	-23	-1	49*	-5.3*	-22	7	+	101*	43*
O=C1c2ccccc2N2C(=O)c3ccccc3C2N1Cc1ccccc1 (configuration not stated)	-1	0	25	-0.019	1	-1	nt	nt	nt
